Results reported in ChEMBL document CHEMBL3091445, “The 3,7-diazabicyclo[3.3.1]nonane scaffold for subtype selective nicotinic acetylcholine receptor ligands. Part 2: carboxamide derivatives with different spacer motifs” (Bioorg Med Chem, 2013).
Active and inactive are the calls of the source. The rule behind the calls is not given here.

Experiments:
[1] = target: T1, Nicotinic acetylcholine receptor alpha1/beta1/epsilon/delta (Mus musculus) (UniProt P04756+P09690+P02716+P20782); assay: Agonist activity at mouse muscle alpha1beta1epsilondelta nAChR expressed in Xenopus oocytes at 1 uM incubated for 8 secs followed by compound washout measured after 241 secs by two-electrode voltage clamp technique; format: cell-based
[2] = target: T2, Neuronal acetylcholine receptor; alpha3/beta4 (Homo sapiens) (UniProt P30926+P32297); assay: Agonist activity at human alpha3beta4 nAChR expressed in Xenopus oocytes at 1 uM incubated for 8 secs followed by compound washout measured after 241 secs by two-electrode voltage clamp technique; format: cell-based
[3] = target: T3, Neuronal acetylcholine receptor; alpha4/beta2 (Homo sapiens) (UniProt P17787+P43681); assay: Partial agonist activity at human alpha4beta2 nAChR expressed in Xenopus oocytes at 1 uM incubated for 8 secs followed by compound washout measured after 241 secs by two-electrode voltage clamp technique; format: cell-based
[4] = target: T2, Neuronal acetylcholine receptor; alpha3/beta4 (Homo sapiens); assay: Agonist activity at human alpha3beta4 nAChR expressed in Xenopus oocytes at 10 uM incubated for 8 secs followed by compound washout measured after 241 secs by two-electrode voltage clamp technique; format: cell-based
[5] = target: Neuronal acetylcholine receptor subunit alpha-7 (Homo sapiens) (UniProt P36544); assay: Antagonist activity at human alpha7 nAChR expressed in Xenopus oocytes assessed as inhibition of acetylcholine-induced effect at 1 uM incubated for 12 secs followed by compound washout measured after 181 secs by two-electrode voltage clamp technique; format: cell-based
[6] = target: Neuronal acetylcholine receptor subunit alpha-7 (Homo sapiens) (UniProt P36544); assay: Agonist activity at human alpha7 nAChR expressed in Xenopus oocytes at 1 uM incubated for 12 secs followed by compound washout measured after 181 secs by two-electrode voltage clamp technique; format: cell-based
[7] = target: Neuronal acetylcholine receptor; alpha4/beta2 (Rattus norvegicus, UniProt P09483+P12390); assay: Displacement of [3H]epibatidine from Sprague-Dawley rat brain alpha4beta2 nAChR after 90 mins by liquid scintillation counting analysis
Method in brief: (§1)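 Radioligand competition binding gave Ki values, reported as mean ± SEM from 2–10 independent experiments.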

[8] = target: T3, Neuronal acetylcholine receptor; alpha4/beta2 (Homo sapiens); assay: Partial agonist activity at human alpha4beta2 nAChR expressed in Xenopus oocytes at 10 uM incubated for 8 secs followed by compound washout measured after 241 secs by two-electrode voltage clamp technique; format: cell-based
[9] = target: T2, Neuronal acetylcholine receptor; alpha3/beta4 (Homo sapiens); assay: Antagonist activity at human alpha3beta4 nAChR expressed in Xenopus oocytes at 1 uM incubated for 8 secs followed by compound washout measured after 241 secs by two-electrode voltage clamp technique; format: cell-based
[10] = Displacement of [3H]epibatidine from Torpedo californica electroplax (alpha1)2beta1gammadelta nAChR after 90 mins by liquid scintillation counting analysis; parameters: species or system Tetronarce californica
[11] = target: T1, Nicotinic acetylcholine receptor alpha1/beta1/epsilon/delta (Mus musculus); assay: Agonist activity at mouse muscle alpha1beta1epsilondelta nAChR expressed in Xenopus oocytes at 10 uM incubated for 8 secs followed by compound washout measured after 241 secs by two-electrode voltage clamp technique; format: cell-based
[12] = target: Neuronal acetylcholine receptor subunit alpha-7 (Rattus norvegicus, UniProt Q05941); assay: Displacement of [3H]methyllycaconitine from Sprague-Dawley rat brain alpha7 nAChR after 120 mins by liquid scintillation counting analysis; format: tissue-based; method in brief: as §1
[13] = Displacement of [3H]epibatidine from calf adrenal alpha3beta4 nAChR after 90 mins by liquid scintillation counting analysis; parameters: species or system Bos taurus
[14] = target: T1, Nicotinic acetylcholine receptor alpha1/beta1/epsilon/delta (Mus musculus); assay: Antagonist activity at mouse muscle alpha1beta1epsilondelta nAChR expressed in Xenopus oocytes assessed as inhibition of acetylcholine-induced effect at 1 uM incubated for 8 secs followed by compound washout measured after 241 secs by two-electrode voltage clamp technique; format: cell-based
[15] = target: T3, Neuronal acetylcholine receptor; alpha4/beta2 (Homo sapiens); assay: Antagonist activity at human alpha4beta2 nAChR expressed in Xenopus oocytes assessed as inhibition of acetylcholine-induced effect at 1 uM incubated for 8 secs followed by compound washout measured after 241 secs by two-electrode voltage clamp technique; format: cell-based
[16] = target: Neuronal acetylcholine receptor subunit alpha-7 (Homo sapiens) (UniProt P36544); assay: Agonist activity at human alpha7 nAChR expressed in Xenopus oocytes at 10 uM incubated for 12 secs followed by compound washout measured after 181 secs by two-electrode voltage clamp technique; format: cell-based

Chain of Neuronal acetylcholine receptor subunit alpha-7 (Q05941 whole entry): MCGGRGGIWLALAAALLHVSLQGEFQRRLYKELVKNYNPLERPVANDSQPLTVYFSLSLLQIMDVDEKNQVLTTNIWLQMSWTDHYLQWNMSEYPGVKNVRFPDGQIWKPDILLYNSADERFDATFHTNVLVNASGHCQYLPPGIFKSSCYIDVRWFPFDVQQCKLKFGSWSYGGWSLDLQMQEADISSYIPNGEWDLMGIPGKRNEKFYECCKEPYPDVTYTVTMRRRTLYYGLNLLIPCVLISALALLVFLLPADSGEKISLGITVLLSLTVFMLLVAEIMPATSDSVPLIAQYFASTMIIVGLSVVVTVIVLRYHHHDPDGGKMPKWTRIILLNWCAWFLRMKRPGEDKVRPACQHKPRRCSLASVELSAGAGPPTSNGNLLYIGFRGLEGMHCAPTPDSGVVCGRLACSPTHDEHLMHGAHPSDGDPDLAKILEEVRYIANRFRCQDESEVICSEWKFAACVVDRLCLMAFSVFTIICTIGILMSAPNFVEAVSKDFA
Chain of Neuronal acetylcholine receptor subunit alpha-7 (Homo sapiens) (P36544 whole entry): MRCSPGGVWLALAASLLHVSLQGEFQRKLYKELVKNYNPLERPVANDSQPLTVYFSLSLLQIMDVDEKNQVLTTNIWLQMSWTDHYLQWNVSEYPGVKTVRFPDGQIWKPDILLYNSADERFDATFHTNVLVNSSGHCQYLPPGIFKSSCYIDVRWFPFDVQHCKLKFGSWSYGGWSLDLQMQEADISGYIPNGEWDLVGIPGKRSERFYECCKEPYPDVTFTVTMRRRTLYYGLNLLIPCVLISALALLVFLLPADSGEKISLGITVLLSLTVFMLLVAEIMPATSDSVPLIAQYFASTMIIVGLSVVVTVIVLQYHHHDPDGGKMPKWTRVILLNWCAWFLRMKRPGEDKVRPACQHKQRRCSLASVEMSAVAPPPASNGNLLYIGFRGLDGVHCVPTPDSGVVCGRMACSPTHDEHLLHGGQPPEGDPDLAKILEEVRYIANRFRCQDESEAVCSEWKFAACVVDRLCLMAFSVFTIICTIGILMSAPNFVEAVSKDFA
Chain of Neuronal acetylcholine receptor; alpha4/beta2 (P09483 whole entry): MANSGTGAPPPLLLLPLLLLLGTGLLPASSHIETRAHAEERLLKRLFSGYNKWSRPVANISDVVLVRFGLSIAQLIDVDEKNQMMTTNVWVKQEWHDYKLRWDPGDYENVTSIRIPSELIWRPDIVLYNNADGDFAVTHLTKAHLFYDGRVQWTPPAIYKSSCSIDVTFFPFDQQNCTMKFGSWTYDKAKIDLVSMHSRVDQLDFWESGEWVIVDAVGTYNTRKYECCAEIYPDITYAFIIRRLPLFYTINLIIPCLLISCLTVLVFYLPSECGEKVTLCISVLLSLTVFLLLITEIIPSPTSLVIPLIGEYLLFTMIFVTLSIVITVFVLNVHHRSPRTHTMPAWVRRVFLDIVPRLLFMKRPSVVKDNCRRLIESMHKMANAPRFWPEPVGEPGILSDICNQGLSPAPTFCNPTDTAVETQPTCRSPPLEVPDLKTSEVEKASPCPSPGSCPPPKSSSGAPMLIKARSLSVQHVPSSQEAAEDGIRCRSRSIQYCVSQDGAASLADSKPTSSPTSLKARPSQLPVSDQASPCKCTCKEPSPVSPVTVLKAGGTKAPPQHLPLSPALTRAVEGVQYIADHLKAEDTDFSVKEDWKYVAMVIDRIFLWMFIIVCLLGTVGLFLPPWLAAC
Chain of Neuronal acetylcholine receptor; alpha4/beta2 (P12390 whole entry): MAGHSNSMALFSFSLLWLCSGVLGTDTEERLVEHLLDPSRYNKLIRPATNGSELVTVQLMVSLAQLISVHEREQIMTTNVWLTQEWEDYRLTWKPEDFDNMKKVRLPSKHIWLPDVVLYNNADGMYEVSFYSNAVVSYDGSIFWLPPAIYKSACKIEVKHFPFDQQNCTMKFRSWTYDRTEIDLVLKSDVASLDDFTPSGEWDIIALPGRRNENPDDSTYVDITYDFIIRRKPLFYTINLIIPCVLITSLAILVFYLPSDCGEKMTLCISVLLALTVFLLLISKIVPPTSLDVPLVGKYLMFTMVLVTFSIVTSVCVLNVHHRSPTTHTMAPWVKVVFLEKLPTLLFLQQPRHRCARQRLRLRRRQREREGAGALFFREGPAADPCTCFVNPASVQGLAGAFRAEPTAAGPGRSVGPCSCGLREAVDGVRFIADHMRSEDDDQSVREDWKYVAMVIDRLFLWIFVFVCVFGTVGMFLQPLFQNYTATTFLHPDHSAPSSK

Row | SMILES | Activity [1] | Activity [2] | Activity [3] | Activity [4] | inhibition [5] | Activity [6] | Ki [7] [µM] | Activity [8] | Activity [9] | Ki [10] [µM] | Activity [11] | Ki [12] [µM] | Ki [13] [µM] | inhibition [14] | antagonist activity (active/inactive) [15] | Activity [16]
1 | CS(=O)(=O)c1ccc(CC(=O)N2C[C@@H]3CNC[C@@H](C3)C2)cc1 | inactive | inactive | Active | inactive | inactive | inactive | 0.0229 | Active | inactive | > 5 | inactive | > 5 | > 5 | inactive | Active | –
2 | O=C(c1ccc(-n2ccnc2)cc1)N1C[C@@H]2CNC[C@@H](C2)C1 | inactive | inactive | Active | inactive | inactive | inactive | 0.0056 | Active | inactive | > 5 | inactive | > 1 | > 1 | inactive | Active | –
3 | O=C(c1ccc(-c2ccncc2)cc1)N1C[C@@H]2CNC[C@@H](C2)C1 | inactive | inactive | Active | inactive | inactive | inactive | 0.0071 | Active | inactive | > 5 | inactive | > 1 | > 1 | inactive | Active | –
4 | O=C(C#Cc1ccc2c(c1)OCO2)N1C[C@@H]2CNC[C@@H](C2)C1 | – | – | – | inactive | inactive | – | 0.0031 | Active | inactive | > 5 | inactive | > 1 | > 1 | inactive | Active | –
5 | O=C(/C=C/c1ccc2c(c1)OCO2)N1C[C@@H]2CNC[C@@H](C2)C1 | inactive | inactive | Active | inactive | inactive | inactive | 0.0369 | Active | inactive | > 5 | inactive | > 1 | > 1 | inactive | – | –
6 | O=C([C@@H]1C[C@H]1c1ccccc1)N1C[C@@H]2CNC[C@@H](C2)C1 | – | – | – | Active | inactive | – | 0.0012 | – | – | – | inactive | > 10 | – | inactive | Active | Active
7 | O=C(/C=C/c1ccncc1)N1C[C@@H]2CNC[C@@H](C2)C1 | inactive | inactive | Active | inactive | inactive | inactive | 0.00103 | Active | inactive | > 5 | inactive | > 10 | > 1 | inactive | – | –
8 | COc1ccc(C#CC(=O)N2C[C@@H]3CNC[C@@H](C3)C2)cc1Cl | – | – | – | inactive | inactive | – | 0.000991 | Active | inactive | > 5 | inactive | > 1 | > 1 | inactive | Active | –
9 | O=C(Cc1ccc2c(c1)OCO2)N1C[C@@H]2CNC[C@@H](C2)C1 | inactive | inactive | Active | inactive | inactive | inactive | 0.0132 | Active | inactive | > 5 | inactive | > 1 | > 1 | inactive | – | –
10 | O=C(Cc1cccnc1)N1C[C@@H]2CNC[C@@H](C2)C1 | inactive | inactive | Active | inactive | inactive | inactive | 0.0112 | Active | inactive | > 5 | inactive | > 1 | > 1 | inactive | – | –
11 | COc1ccc(C#CC(=O)N2C[C@@H]3CNC[C@@H](C3)C2)cc1OC | – | – | – | inactive | inactive | – | 0.0021 | Active | inactive | > 5 | inactive | > 1 | > 1 | Active | Active | –
12 | O=C(Cc1ccncc1)N1C[C@@H]2CNC[C@@H](C2)C1 | inactive | inactive | Active | inactive | inactive | inactive | 0.0144 | Active | inactive | > 5 | inactive | > 1 | > 1 | inactive | – | –
13 | O=C(c1ccc(-c2cccnc2)cc1)N1C[C@@H]2CNC[C@@H](C2)C1 | inactive | inactive | Active | inactive | inactive | inactive | 0.025 | Active | inactive | > 5 | inactive | > 1 | > 1 | inactive | Active | –
